This note sets out measurements from ChEMBL document CHEMBL3414422, “Synthesis of new steroidal inhibitors of P-glycoprotein-mediated multidrug resistance and biological evaluation on K562/R7 erythroleukemia cells” (J Med Chem, 2015).

One data set has as its system K562/R7. The data set can be described thus: Inhibition of p-gp (unknown origin) in doxorubicin-resistant human K562/R7 cells assessed as increase in daunorubicin accumulation measured as fluorescence ratio at 10 uM incubated for 1 hr with 10 uM daunorubicin by flow cytometry relative to control. It is filed as cell-based. Summed up:
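Resistant K562/R7 cells ([…]) incubated 1 h at 37 °C in RPMI 1640 with daunorubicin 10 µM, with or without steroid at 10 µM; intracellular fluorescence read by flow cytometry. Accumulation index = daunorubicin fluorescence ratio with/without modulator. Cyclosporin A as positive control. Duplicates, at least three separate experiments.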
A general note: In flow cytometry, cells or beads pass a laser one at a time.

Data set [1] is described as follows: Intrinsic cytotoxicity against human K562 cells assessed as cell survival […] by MTT assay. The note with it: read-out: Survival. It is filed as cell-based. For orientation: Tetrazolium dyes change colour on reduction, which living cells bring about.

On to `CC(=O)[C@H]1CC[C@H]2[C@H]3[C@H]([C@H](OC(=O)c4ccccc4)C[C@]12C)[C@@]1(C)CCC(=O)C[C@H]1C[C@H]3OC(=O)c1ccccc1`, for which the Ratio in the data set on K562/R7 is 2.5. Further, the viability in data set [1] was 66.4%.
On to `COCO[C@@H]1C[C@@H]2CC(=O)CC[C@]2(C)[C@H]2C[C@H](OC(=O)c3ccccc3)[C@]3(C)[C@@H](C(C)CCC(=O)OC)CC[C@H]3[C@H]12` (some centres not stated), for which the Ratio in the data set on K562/R7 came out at 3.8. For the same molecule, the viability in data set [1] amounted to 43.5%.
Consider `CC(=O)[C@H]1CC[C@H]2[C@H]3[C@H]([C@H](O[C@@H]4CCCCO4)C[C@]12C)[C@@]1(C)CCC(=O)C[C@H]1C[C@H]3OC1CCCCO1` (mixture of isomers), for which, in the data set with K562/R7, the Ratio was determined as 2.6. Moreover, the viability in data set [1] came out at 86.7%.
`CC#C[C@]1(O)CC[C@H]2[C@@H]3CCC4=CC(=O)CCC4=C3[C@@H](c3ccc(N(C)C)cc3)C[C@@]21C` [MIFEPRISTONE]: the Ratio in the data set on K562/R7 is 2.4. Also, in data set [1], the viability was found to be 95.6%.
For `CC(=O)[C@H]1CC[C@H]2[C@H]3[C@H]([C@H](O[C@H]4CCCCO4)C[C@]12C)[C@@]1(C)CCC(=O)C[C@H]1C[C@H]3OC1CCCCO1` (mixture of isomers), in the data set on K562/R7, the Ratio is 2.5. In addition, the viability in data set [1] came out at 84.4%.
Turning to `COCO[C@@H]1C[C@@H]2CC(=O)CC[C@]2(C)[C@H]2C[C@H](O)[C@]3(C)[C@@H](C(C)CCC(=O)OC)CC[C@H]3[C@H]12` (some centres not stated), the Ratio with K562/R7 turned out to be 1.8. The viability in data set [1] came out at 95.7%.
